# Bridge positions count the residues as written; N and C are the ends. Square brackets hold non-standard residues; d marks the D form. Peptide text beside a SMILES is read from it. * marks the point of attachment. X1 = CN(C)c1ccc2c(-c3ccc(C(=O)*)cc3C(=O)[O-])c3ccc(=[N+](C)C)cc-3oc2c1; R5 = C=CCCC[C@@](C)(N)C(=O)O; S5 = C=CCCC[C@](C)(N)C(=O)O
# What was measured:
# [1] = test system: OPDA-responsive marker genes in Marchantia gemmalings; assay: RT-qPCR of OPDA-responsive marker genes in M. polymorpha; format: in vivo, Marchantia polymorpha; settings: 4 (10 µM) with OPDA (50 µM), 6 h
# [2] = test system: A. thaliana seedlings (Col-0); assay: Secondary metabolite quantification in A. thaliana; format: in vivo, Arabidopsis thaliana; settings: Col-0 seedlings, 4 (10 µM) with MeJA (50 µM), 4 days, n = 4, LC/MS
# Outline: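 7-day-old Col-0 seedlings treated 4 days with MeJA (50 µM) ± test compound (10 µM). Glucobrassicin (i-3ym) and p-coumaroyl agmatine accumulation quantified (n = 4). Experiment repeated three times; one-way ANOVA/Tukey's HSD, P < 0.01.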
# His-EIL1-FLAG = biological target: T1, His-EIL1-FLAG (Arabidopsis thaliana, UniProt Q9SLH0); assay: Fluorescence anisotropy; format: binding
# T1 sequence (Q9SLH0 201-501): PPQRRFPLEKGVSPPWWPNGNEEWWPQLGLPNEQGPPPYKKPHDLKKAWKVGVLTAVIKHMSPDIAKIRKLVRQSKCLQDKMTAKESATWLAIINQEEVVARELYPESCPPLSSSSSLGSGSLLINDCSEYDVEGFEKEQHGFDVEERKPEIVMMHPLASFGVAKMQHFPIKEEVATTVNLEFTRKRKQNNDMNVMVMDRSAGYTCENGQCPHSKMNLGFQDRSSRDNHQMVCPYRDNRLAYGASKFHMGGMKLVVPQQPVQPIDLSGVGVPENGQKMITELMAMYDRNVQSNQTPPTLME
# Outline: (§1)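 FA titration at 25°C in 20 mM Tris-HCl pH 8.0, 200 mM NaCl, 10% glycerol, 10% cOmplete EDTA-free, with 2-mercaptoethanol (EIN3/EIL1 family). Protein added dropwise to 100 nM TMR-labelled peptide; His-EIN3-FLAG titrated 0–2 µM. Anisotropy read at ex/em 543/573.5 nm. Each point is the average of three independent measurements. Apparent Kd obtained by nonlinear curve fitting.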
# [3] = biological target: T2, His-EIN3-FLAG (His6-SUMO-EIN3(200–500)-FLAG) (Arabidopsis thaliana, UniProt O24606); assay: Fluorescence anisotropy; format: binding
# T2 sequence (O24606 200-500): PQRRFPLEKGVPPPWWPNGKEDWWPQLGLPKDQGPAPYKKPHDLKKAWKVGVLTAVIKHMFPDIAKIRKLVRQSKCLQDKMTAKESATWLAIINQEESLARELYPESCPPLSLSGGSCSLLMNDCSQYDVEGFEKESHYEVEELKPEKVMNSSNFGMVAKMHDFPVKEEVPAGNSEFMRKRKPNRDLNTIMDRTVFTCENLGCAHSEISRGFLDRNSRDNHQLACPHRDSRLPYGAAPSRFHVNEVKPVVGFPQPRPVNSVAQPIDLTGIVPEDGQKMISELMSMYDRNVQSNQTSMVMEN
# Outline: as §1
# [4] = biological target: T3, His-MYC3-FLAG (His6-SUMO-MYC3(44–238)-FLAG) (Arabidopsis thaliana, UniProt Q9FIP9); assay: Fluorescence anisotropy; format: binding
# T3 sequence (Q9FIP9 44-238): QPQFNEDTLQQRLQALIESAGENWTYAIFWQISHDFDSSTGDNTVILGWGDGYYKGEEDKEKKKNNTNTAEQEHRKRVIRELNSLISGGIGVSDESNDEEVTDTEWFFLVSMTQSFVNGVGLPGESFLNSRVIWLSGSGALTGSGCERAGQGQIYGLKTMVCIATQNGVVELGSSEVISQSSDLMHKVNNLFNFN
# [5] = test system: His-MpMYC-Y-FLAG (MpMYC-Y(102-299)); assay: Fluorescence anisotropy; format: binding, Marchantia polymorpha; settings: ratio of Kd of 1 to Kd of the peptide
# Outline: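 FA titration of 100 nM TMR-labelled peptide with His-MpMYC-Y-FLAG (0–2 µM), added dropwise. Conditions: 25°C, 20 mM Tris-HCl pH 8.0, 200 mM NaCl, 10% glycerol, 10% cOmplete EDTA-free, no 2-mercaptoethanol (MYC family). Read at ex/em 543/573.5 nm, triplicate points. Apparent Kd from nonlinear fitting; values compared as Kd ratios.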
# [6] = biological target: T4, biotin-MED25^CMIDM/His-MYC3-FLAG complex (Arabidopsis thaliana, UniProt Q9FIP9); assay: AlphaLISA inhibitory assay MED25CMIDM/MYC3; format: biochemical
# T4 sequence (Q9FIP9 44-238): T3 sequence (Q9FIP9 44-238)
# Outline: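 Competition AlphaLISA: biotin-MED25CMIDM (150 nM) with His-MYC3-FLAG (50 nM). TMR-conjugated test peptides titrated 0–3 µM to generate inhibition curves. Run in triplicate; mean and SD reported.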
# [7] = test system: JA-responsive marker genes in Arabidopsis seedlings; assay: RT-qPCR of JA-responsive marker genes in A. thaliana; format: in vivo, Arabidopsis thaliana
# Outline: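 Col-0 or mutant (e.g. myc234) seedlings grown at 22°C, 16 h light/8 h dark. At 7 days, treated in half-strength MS liquid medium with MeJA (50 µM) and/or test compound (10 µM). Exposure 2 h for AOS, OPR3, MYC2, ORA59 and 8 h for VSP2, PDF1.2, ACT. Total RNA extracted; oligo-dT-primed cDNA; RT-qPCR (n = 4). One-way ANOVA/Tukey's HSD.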
# [8] = test system: M. polymorpha gemmalings (Tak-1); assay: Growth; format: in vivo, Marchantia polymorpha; settings: Tak-1 gemmalings, 4 (10 µM) with OPDA (50 µM), n = 24
# Outline: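 Tak-1 gemmalings grown 2 weeks on half-strength Gamborg's B5 with 1% agar, containing OPDA (50 µM) ± test compound (10 µM). Continuous light 50–60 µmol m-2 s-1, 22°C. Plant area measured in mm2 (n = 24). Experiment repeated three times; one-way ANOVA/Tukey's HSD, P < 0.01.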
# [9] = test system: A. thaliana seedlings (Col-0); assay: Root growth of A. thaliana seedlings with MeJA; format: in vivo, Arabidopsis thaliana; settings: Col-0 seedlings, co-treatment 4 (10 µM) with MeJA (50 µM), n = 15
# Outline: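 Surface-sterilized Col-0 seeds stratified 2–3 days at 4°C. Grown on half-strength MS plates (2% sucrose, 0.4% gellan gum) with MeJA (50 µM) ± test compound (10 µM), under 16 h light (75 µmol m-2 s-1)/8 h dark at 22°C. Whole-seedling root length measured (n = 15). Repeated three times; one-way ANOVA/Tukey's HSD, P < 0.01.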
compound,measurement,setting,value
"CC[C@H](C)[C@H](NC(=O)[C@H](CCCCN)NC(=O)[C@H](CO)NC(=O)[C@@H](NC(=O)[C@]1(C)CCCC=CCCC[C@](C)(NC(=O)[C@H](CCCNC(=N)N)NC(=O)[C@H](Cc2ccccc2)NC(=O)[C@H](CO)NC(=O)[C@H](CCCNC(=N)N)NC(=O)[C@H](CCCNC(=N)N)NC(=O)[C@H](CCCNC(=N)N)NC(=O)[C@H](CC(=O)O)NC(=O)[C@H](CC(C)C)NC(=O)[C@H](Cc2ccccc2)NC(=O)[C@H](CCCCN)NC(=O)[C@H](CCC(N)=O)NC(=O)[C@H](Cc2ccccc2)NC(=O)c2ccc(-c3c4ccc(=[N+](C)C)cc-4oc4cc(N(C)C)ccc34)c(C(=O)[O-])c2)C(=O)N[C@@H]([C@@H](C)CC)C(=O)N[C@@H](CCC(N)=O)C(=O)NCC(=O)N1)[C@@H](C)CC)C(=O)N[C@@H](CC(=O)O)C(=O)N1CCC[C@H]1C(=O)N[C@@H](CCC(=O)O)C(=O)N[C@]1(C)CCCC=CCCC[C@@](C)(C(=O)N[C@@H](CC(C)C)C(=O)N[C@@H](CC(C)C)C(=O)N[C@@H](C)C(=O)N[C@@H](CO)C(=O)N[C@H](C(=O)O)[C@@H](C)O)NC(=O)[C@H](CCCCN)NC(=O)[C@H]([C@@H](C)CC)NC1=O [compound 4] (X1-FQKFLDRRRSFR[S5]IQG[S5]ISKIDPE[R5]IK[S5]LLAST-OH; staple 13-17, 25-28)",bioactivity on marker gene expression in MpMYC-Y knockout mutant mpmycy,[1],completely abolished
same,MeJA-triggered accumulation of p-coumaroyl agmatine (CouAgm) compared to MeJA alone,[2],significantly enhanced
same,"MeJA-triggered glucosinolate (glucobrassicin, i-3ym) accumulation",[2],significantly suppressed
same,Kd,His-EIL1-FLAG,116 nM
same,Kd,[3],105 nM
same,Kd,[4],5 nM
same,fold lower Kd with His-MYC3-FLAG than that of 1,[4]; ratio of Kd of 1 to Kd of the peptide,42 fold
same,fold lower Kd with MpMYC-Y than 1,[5],46 fold
same,Ki,[6],71 nM
same,"marker gene expression, peptide alone","[7]; 7-day-old Col-0, 4 (10 µM) alone without MeJA, 2 or 8 h",almost no effects
same,expression of ORA59 and ACT (EIN3/EIL1-marker genes),"[7]; 7-day-old Col-0, 4 (10 µM) with MeJA (50 µM), 2 or 8 h",activated
same,"MeJA-induced expression of MYC-mediated marker genes (VSP2, AOS, OPR3, MYC2)","[7]; 7-day-old Col-0, 4 (10 µM) with MeJA (50 µM), 2 or 8 h, n = 3 or 4",significantly suppressed
same,expression of PDF1.2 (EIN3/EIL1-mediated marker gene) compared with MeJA alone,"[7]; 7-day-old Col-0, 4 (10 µM) with MeJA (50 µM), 8 h",strongly activated
same,expression pattern of VSP2 and PDF1.2 on myc234 compared to MeJA alone,"[7]; MYC triple mutant myc234, 4 (10 µM) with MeJA (50 µM), 8 h, n = 4",did not significantly change
same,expression pattern of VSP2 and PDF1.2 on ein2-1 compared to MeJA alone,"[7]; ein2-1 mutant, 4 (10 µM) with MeJA (50 µM), 8 h, n = 3 or 4",did not significantly change
same,effect on OPDA growth inhibitory effects (plant area),[8],partially suppressed
same,effect on MeJA growth inhibitory effects (root length),[9],partially suppressed

# Source: paper PMC11319934 (PNAS Nexus, 2024)
